We go through one protein from ChEMBL document CHEMBL1130129, “Immunologically specific activation of a cephalosporin derivative of mitomycin C by monoclonal antibody beta-lactamase conjugates” (J Med Chem, 1997).

Substrate in data set [1]: CO[C@@]12[C@H](COC(N)=O)C3=C(C(=O)C(C)=C(NCC4=C(C(=O)O)N5C(=O)[C@@H](NC(=O)CCCC(=O)O)[C@H]5SC4)C3=O)N1C[C@@H]1N[C@@H]12
Put plainly: (§1) Determination of kinetic constant (Km) for hydrolysis by beta-lactamase from Enterobacter cloacae 99. Summed up:
(§2)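 Purified E. cloacae β-lactamase (0.1 µg/mL) added to prodrug in PBS pH 7.2 containing 12.5 µg/mL bovine serum albumin, 23 °C; β-lactam hydrolysis followed by loss of absorbance at 260 nm. Initial velocities taken from linear portions of absorbance-time plots and used to derive kinetic constants.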

Substrate in data set [2]: CO[C@@]12[C@H](COC(N)=O)C3=C(C(=O)C(C)=C(NCC4=C(C(=O)O)N5C(=O)[C@@H](NC(=O)Cc6ccccc6)[C@H]5SC4)C3=O)N1C[C@@H]1N[C@@H]12
The data set is described as §1. The procedure, abridged: as §2

Substrate in data set [3]: O=C(Cc1ccccc1)N[C@@H]1C(=O)N2C(C(=O)O)=C(COC(=O)Nc3ccc(N(CCCl)CCCl)cc3)CS[C@H]12
The description is as §1. Summed up:
as §2

Substrate in data set [4]: O=C(O)CCCC(=O)N[C@@H]1C(=O)N2C(C(=O)O)=C(COC(=O)Nc3ccc(N(CCCl)CCCl)cc3)CS[C@H]12
The data set is described as §1. Summed up:
as §2

B1: Beta-lactamase (Enterobacter cloacae), P05364 (protein)
chain: MMRKSLCCALLLGISCSALATPVSEKQLAEVVANTITPLMKAQSVPGMAVAVIYQGKPHYYTFGKADIAANKPVTPQTLFELGSISKTFTGVLGGDAIARGEISLDDAVTRYWPQLTGKQWQGIRMLDLATYTAGGLPLQVPDEVTDNASLLRFYQNWQPQWKPGTTRLYANASIGLFGALAVKPSGMPYEQAMTTRVLKPLKLDHTWINVPKAEEAHYAWGYRDGKAVRVSPGMLDAQAYGVKTNVQDMANWVMANMAPENVADASLKQGIALAQSRYWRIGSMYQGLGWEMLNWPVEANTVVEGSDSKVALAPLPVAEVNPPAPPVKASWVHKTGSTGGFGSYVAFIPEKQIGIVMLANTSYPNPARVEAAYHILEALQ
For the protein B1, the Km in data set [1] stood at 119 µM; in data set [2], 48.9 µM; in data set [3], 7 µM; in data set [4], 43.2 µM.
